Experimental data: paper PMC4681442 (Angewandte Chemie (International ed. in English), 2015)

What was measured:
SKOV3 cells = assay: Cell viability; format: cell-based; conditions: CDDP 6 μg/mL alone
PC-12 cells = conditions: cisplatin; cited from earlier work
HS-5 cells = assay: Cytotoxicity to HS-5 cells; format: cell-based; conditions: cisplatin (Figure S16)
A2780 cells = assay: Cell viability; format: cell-based; conditions: CDDP without adding D-1, 72 h
Outline: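 MTT assay (mitochondrial reductase activity) in cisplatin-sensitive A2780 and cisplatin-resistant A2780cis cells. Cells were incubated 72 h with precursor alone, cisplatin alone, or both together. Viability was expressed relative to untreated control, with significance thresholds p≤0.001 and p≤0.0001.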

Which results are given for [NH2][Pt]([NH2])([Cl])[Cl] [CDDP, cisplatin]?
inhibition of SKOV3 cells (SKOV3 cells; 72 h (Figure 2A)): 48%; cell death of SKOV3 cells (SKOV3 cells; 72 h, control experiment with 3): about 40%; inhibition of PC-12 cells (PC-12 cells): significantly inhibits; inhibition of HS-5 cells (HS-5 cells): significantly inhibits; cell viability of A2780 (A2780 cells): about 38%
